The source made the active and inactive calls. The rule behind the calls is not given here.
Experiments:
Oryctolagus cuniculus [1] = experiment: Toxicity in New Zealand White rabbit ischemia/reperfusion model assessed as heart rate at total dose of 3.8 umol/kg administered bolus at 40th mins and 1st min before sustained ischemia measured at 20 mins ischemia period of initial ischemic insult; format: organism-based; settings: in vivo, iv
Oryctolagus cuniculus [2] = experiment: Toxicity in New Zealand White rabbit ischemia/reperfusion model assessed as blood pressure at total dose of 3.8 umol/kg administered bolus at 40th mins and 1st min before sustained ischemia measured at 20 mins ischemia period of initial ischemic insult; format: organism-based; settings: in vivo, iv
Oryctolagus cuniculus [3] = experiment: Toxicity in New Zealand White rabbit ischemia/reperfusion model assessed as heart rate at total dose of 3.8 umol/kg administered bolus at 20th mins of ischemia and 1st min of reperfusion measured at 180 mins reperfusion is period of reperfusion; format: organism-based; settings: in vivo, iv, 3 h
Oryctolagus cuniculus [4] = experiment: Toxicity in New Zealand White rabbit ischemia/reperfusion model assessed as blood pressure at total dose of 3.8 umol/kg administered bolus at 20th mins of ischemia and 1st min of reperfusion measured at 180 mins reperfusion is period of reperfusion; format: organism-based; settings: in vivo, iv, 3 h
Oryctolagus cuniculus [5] = experiment: Cardioprotective activity in New Zealand White rabbit ischemia/reperfusion model assessed as reduction of infarct size at total dose of 3.8 umol/kg administered bolus at 20th mins and 1st min of reperfusion; format: functional; design: scale not given: the % may be the effect or the level left
In short: (§1)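 Male rabbits (n = 6–8/group), anesthetized with thiopentone 30 mg/kg via ear vein, intubated and ventilated. Subjected to 30 min regional myocardial ischemia and 3 h reperfusion. Given as two boluses of 1.9 µmol/kg (3.8 µmol/kg total). Heart slices stained with 1% TTC (phosphate buffer pH 7.4, 20 min, 37 °C), then fixed in formaldehyde. Risk zone delineated under UV at 366 nm; infarct expressed relative to risk area.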

Oryctolagus cuniculus [6] = experiment: Cardioprotective activity in New Zealand White rabbit ischemia/reperfusion model assessed as reduction of infarct size at total dose of 3.8 umol/kg administered bolus at 40th mins and 1st min before sustained ischemia; format: functional; design: scale not given: the % may be the effect or the level left; in short: as §1
Oryctolagus cuniculus [7] = experiment: Toxicity in New Zealand White rabbit ischemia/reperfusion model assessed as mortality at total dose of 3.8 umol/kg administered bolus measured at 10th and 15th mins of reperfusion; format: organism-based; settings: in vivo
In short: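 Male rabbits, randomized (n = 6–8 per group), anesthetized with sodium thiopentone 30 mg/kg into an ear vein, intubated and mechanically ventilated. Regional myocardial ischemia for 30 min, then 3 h reperfusion. Compound given as bolus at the 20th min of ischemia and the 1st min of reperfusion, total dose 3.8 µmol/kg. Animal survival was followed through reperfusion.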

Oryctolagus cuniculus [8] = experiment: Cardioprotective activity in New Zealand White rabbit ischemia/reperfusion model assessed as reduction of infarct to risk area ratio at total dose of 3.8 umol/kg administered bolus; format: functional; design: scale not given: the % may be the effect or the level left; in short: as §1
Oryctolagus cuniculus [9] = experiment: Cardioprotective activity in New Zealand White rabbit ischemia/reperfusion model assessed as increase of eNOS phosphorylated level at total dose of 3.8 umol/kg administered bolus at 40th mins and 1st min before sustained ischemia by Western blot analysis; format: functional, organism-based
Oryctolagus cuniculus [10] = experiment: Cardioprotective activity in New Zealand White rabbit ischemia/reperfusion model assessed as increase of phosphorylated Akt level at total dose of 3.8 umol/kg administered bolus at 40th mins and 1st min before sustained ischemia by Western blot analysis; format: functional, organism-based

SMILES | Activity (Oryctolagus cuniculus [1]) | Activity (Oryctolagus cuniculus [2]) | Activity (Oryctolagus cuniculus [3]) | Activity (Oryctolagus cuniculus [4]) | Activity (Oryctolagus cuniculus [5]) | Activity (Oryctolagus cuniculus [6]) | Activity (Oryctolagus cuniculus [7]) | Activity (Oryctolagus cuniculus [8]) | Activity (Oryctolagus cuniculus [9]) | Activity (Oryctolagus cuniculus [10])
O=C(CCCCC1CCSS1)N1CCN(c2ncnc3[nH]cnc23)CC1 (stereo not given) | 279 bpm | 106 mmHg | 271 bpm | 101 mmHg | 28.6% | – | – | – | – | –
Nc1ncnc2c1ncn2[C@@H]1O[C@H](CO[N+](=O)[O-])[C@@H](O)[C@H]1O | 284 bpm | 102 mmHg | 275 bpm | 98 mmHg | 40.2% | – | – | – | – | –
O=C(Cn1cnc2c(N3CCCCC3)ncnc21)NCCO[N+](=O)[O-] | 280 bpm | 115 mmHg | 276 bpm | 102 mmHg | – | 28.4% | Toxic | – | – | –
O=C(CCCCCO[N+](=O)[O-])N1CCN(c2ncnc3[nH]cnc23)CC1 | 278 bpm | 117 mmHg | 269 bpm | 112 mmHg | 13.4% | 24.9% | – | 12.3% | – | –
O=C(NCCO[N+](=O)[O-])c1nc2c(N3CCCCC3)ncnc2[nH]1 | 274 bpm | 112 mmHg | 269 bpm | 103 mmHg | – | 34.4% | Toxic | – | – | –
O=C(CNc1ncnc2[nH]cnc12)NCCO[N+](=O)[O-] | 282 bpm | 110 mmHg | 273 bpm | 104 mmHg | – | 34.8% | Toxic | – | – | –
O=C(CO[N+](=O)[O-])N1CCN(c2ncnc3[nH]cnc23)CC1 | 278 bpm | 114 mmHg | 274 bpm | 109 mmHg | 26.2% | 37.3% | – | – | – | –
O=[N+]([O-])OCCCCCCn1cnc2c(N3CCCCC3)ncnc21 | 276 bpm | 112 mmHg | 270 bpm | 104 mmHg | 36.8% | 19.8% | – | – | Active | Active
O=[N+]([O-])OC[C@H]1O[C@@H](n2cnc3c(N4CCCCC4)ncnc32)[C@H](O)[C@@H]1O | 279 bpm | 113 mmHg | 271 bpm | 110 mmHg | 22.7% | 17.9% | – | – | – | –
